Our source for the half-life, IC50 and Kd values is ChEMBL document CHEMBL1138344, “Nuclear magnetic resonance fragment-based identification of novel FKBP12 inhibitors” (J Med Chem, 2007).

A value given as a limit tells only on which side of the number the result lay.

One may read the half-life as the time in which the quantity being followed falls by half. A higher half-life goes with slow loss. As usually defined, the IC50 is the concentration that gives 50% inhibition. As usually defined, the Kd is the concentration at which binding is half-saturated. Lower therefore signals higher affinity.

Tested on in the first series: not listed separately
Briefly: Metabolic stability in human liver microsomes. The class given is ADME, Microsome. The essentials:
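Pooled human liver microsomes with an NADPH-generating system (DETAPAC, NADP+, glucose-6-phosphate, G6P dehydrogenase) in 50 mM potassium phosphate pH 7.4. Started by adding compound from a 5 mM stock (FK506 stock 0.5 mM). Aliquots taken at 0, 10, 25, 40 and 60 min and extracted with dichloromethane/isopropanol 3:1. Half-life determined.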
The molecule `CC(C)c1ccc(SCC(=O)N2CCOCC2C(=O)OCCCc2cccnc2)cc1` (configuration not stated) gave a half-life of 40 min. The molecule `CC(C)c1ccc(SCC(=O)N2CCOCC2C(=O)O)cc1` (configuration not stated) came in with a half-life of more than 60 min. On the same count and under the same terms, in the case of `COC(=O)C1COCCN1C(=O)CSc1ccc(C(C)C)cc1` (configuration not stated) it was 40 min. The same measure, in the same setting: in the case of `COC(=O)C1COCCN1C(=O)C(F)(F)Sc1ccc(C(C)C)cc1` (configuration not stated) it was 40 min.

For `COc1ccc(CCC(=O)N2CCOCC2)cc1`, the half-life came to 40 min. Same read-out and setting: then `CC(C)c1ccc(SCC(=O)N2CCOCC2)cc1`, with 40 min. On the same count and under the same terms, then `C=CC[C@@H]1/C=C(\C)C[C@H](C)C[C@H](OC)[C@H]2O[C@@](O)(C(=O)C(=O)N3CCCC[C@H]3C(=O)O[C@H](/C(C)=C/[C@@H]3CC[C@@H](O)[C@H](OC)C3)[C@H](C)[C@@H](O)CC1=O)[C@H](C)C[C@@H]2OC` [TACROLIMUS ANHYDROUS], with more than 60 min; and `COC(=O)[C@@H]1CCCCN1C(=O)C(=O)c1cc(OC)c(OC)c(OC)c1`, with 40 min.

Molecular target in the next series: not listed separately
Put plainly: Inhibition of testosterone 6-hydroxylase. More on the design: species or system Homo sapiens. The essentials:
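Pooled human liver microsomes with an NADPH-generating system (DETAPAC, NADP+, glucose-6-phosphate, G6P dehydrogenase) in 50 mM potassium phosphate pH 7.4. Compound added, then testosterone substrate; 10 min shaking at 37 °C, stopped with cold ethyl acetate. Read-out is 6-hydroxytestosterone formation. IC50 estimated, or determined in detail for some compounds.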
In turn, `CC(C)c1ccc(SCC(=O)N2CCOCC2C(=O)OCCCc2cccnc2)cc1` (configuration not stated) had a concentration for half-maximal inhibition (IC50) of 0.81 µM. Still for that read-out and setting: then `C=CC[C@@H]1/C=C(\C)C[C@H](C)C[C@H](OC)[C@H]2O[C@@](O)(C(=O)C(=O)N3CCCC[C@H]3C(=O)O[C@H](/C(C)=C/[C@@H]3CC[C@@H](O)[C@H](OC)C3)[C@H](C)[C@@H](O)CC1=O)[C@H](C)C[C@@H]2OC` [TACROLIMUS ANHYDROUS], with 2.26 µM.

A further series deals with Peptidyl-prolyl cis-trans isomerase FKBP1A (Homo sapiens, UniProt P62942).
Peptidyl-prolyl cis-trans isomerase FKBP1A, sequence (P62942 whole entry): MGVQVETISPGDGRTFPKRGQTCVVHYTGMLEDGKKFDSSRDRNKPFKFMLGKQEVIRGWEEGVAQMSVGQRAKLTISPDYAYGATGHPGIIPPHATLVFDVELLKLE
Take `O=C(COc1ccc(S(=O)(=O)NC2CCCC2)cc1)N1CCOCC1`: binding was put at a Kd of 755 µM. `Clc1cccc(Cl)c1Cn1c(-c2cscn2)nc2ccccc21` gave a dissociation constant Kd of more than 4000 µM. In the case of `CC(=O)c1cccc(NS(=O)(=O)N2CCCCC2)c1`, binding was characterised by a dissociation constant (Kd) of 552 µM. The same measure, in the same setting: then `CC(C)c1ccc(SCC(=O)N2CCOCC2C(=O)OCCCc2cccnc2)cc1` (configuration not stated), with 5.6 µM; and `CC(C)c1ccc(SCC(=O)N2CCOCC2C(=O)O)cc1` (configuration not stated), with 426 µM; and `FC(F)(F)c1cccc(Cn2c(-c3cscn3)nc3ccccc32)c1`, with more than 3000 µM. With `Cc1cc(C)cc(NS(=O)(=O)N2CCCCC2)c1`, the Kd was more than 1860 µM.

The molecule `Brc1ccccc1Cn1c(-c2cscn2)nc2ccccc21` yielded a Kd of more than 3000 µM. On the same count and under the same terms, then `c1ccc2c(c1)nc(-c1cscn1)n2CCCc1nnn[nH]1`, with more than 1500 µM. On the same count and under the same terms, then `O=C(COc1ccc(Cl)cc1Cl)N1CCOCC1`, with more than 1030 µM; and `CC1CN(C(=O)COc2ccccc2Cl)CC(C)O1` (configuration not stated), with more than 5000 µM; and `O=C(CSc1ccc(Cl)cc1)N1CCOCC1`, with 15 µM.

The molecule `Cc1cc(N)cc(C)c1OCC(=O)N1CCOCC1` registered a dissociation constant Kd of more than 2400 µM. On to `Cc1ccc(-c2ccc(OCC(=O)N3CCOCC3)cc2)cc1`, for which binding was characterised by a dissociation constant (Kd) of 755 µM. Same read-out and setting: in the case of `O=S(=O)(Nc1cc(Cl)cc(Cl)c1)N1CCCCC1` it was 155 µM; in that of `O=C(CSc1ccccc1)N1CCOCC1`, 15.3 µM.

For the molecule `O=S(=O)(Nc1ccc2c(c1)oc1ccccc12)N1CCCCC1`, the Kd was more than 3700 µM. Still for that read-out and setting: then `CC(C)c1ccc(S(=O)(=O)CC(=O)N2CCOCC2C(=O)OCCCc2ccc[n+]([O-])c2)cc1` (configuration not stated), with 1280 µM. For the molecule `O=C(Nc1ccc(OCC(=O)N2CCOCC2)cc1)c1ccccc1Cl`, the equilibrium dissociation constant (Kd) is more than 2500 µM.

In the case of `Cc1cc(OCC(=O)N2CC(C)OC(C)C2)cc(C)c1Cl` (configuration not stated), the equilibrium dissociation constant (Kd) was more than 5000 µM.

In turn, `CC(C)c1ccc(SCC(=O)O)cc1` registered an equilibrium dissociation constant (Kd) of more than 4000 µM.

Take `CC1CN(C(=O)CSc2ccccc2)CC(C)O1` (configuration not stated): the affinity, expressed as Kd, was 726 µM. On the same count and under the same terms, then `COc1cc(CNCc2cccs2)ccc1OCC(=O)N1CCOCC1`, with more than 5000 µM; and `O=S(=O)(Nc1ccc(F)cc1)N1CCCCC1`, with 319 µM.

Molecule `Cc1ccc(NS(=O)(=O)c2ccc(OCC(=O)N3CCOCC3)cc2)cc1` registered a Kd of more than 1000 µM. Same read-out and setting: then `O=C(Cn1c(-c2cscn2)nc2ccccc21)Nc1ccccc1F`, with more than 4000 µM; and `CCc1ccccc1OCC(=O)N1CCOCC1`, with more than 1500 µM; and `O=C(COc1cccc(Cl)c1)N1CCOCC1`, with 755 µM.

Molecule `O=S(=O)(Nc1ccc(Br)cc1)N1CCCCC1` showed a dissociation constant (Kd) of 299 µM. The same measure, in the same setting: then `Cc1cc(C)c(C)c(OCC(=O)N2CCOCC2)c1`, with more than 1000 µM; and `c1ccc2[nH]c(-c3cscn3)nc2c1` [THIABENDAZOLE], with 60 µM; and `Cc1cc(S(=O)(=O)Nc2cccc(C(F)(F)F)c2)ccc1OCC(=O)N1CCOCC1`, with 576 µM. `O=C(CSc1cccc2cccnc12)N1CCOCC1`: the Kd was more than 1400 µM.

`CC(C)NS(=O)(=O)c1ccc(OCC(=O)N2CCOCC2)cc1` returned a Kd of more than 1000 µM. `COC(=O)C1COCCN1C(=O)C(F)(F)Sc1ccc(C(C)C)cc1` (configuration not stated) showed a dissociation constant (Kd) of 190 µM. Regarding `c1ccc2c(c1)nc(-c1cscn1)n2Cc1ccc(-c2nnn[nH]2)cc1`, the Kd was more than 3000 µM. On the same count and under the same terms, in the case of `O=C(COc1ccc2c(c1)OCO2)N1CCOCC1` it was 576 µM. Still for that read-out and setting: then `O=C(Nc1cccc(Cl)c1Cl)c1ccccc1OCC(=O)N1CCOCC1`, with more than 5000 µM; and `Nc1nc(-c2nc3ccccc3[nH]2)cs1`, with 98 µM; and `Cc1ccc(NS(=O)(=O)N2CCCCC2)c(C)c1`, with 287 µM. On the same count and under the same terms, in the case of `Cc1ccc(C(C)C)c(OCCNC(=O)c2ccccc2OCC(=O)N2CCOCC2)c1` it was more than 2500 µM; in that of `CC(C)c1ccccc1OCC(=O)N1CCOCC1`, more than 2500 µM; in that of `O=C(COc1ccccc1F)N1CCOCC1`, 357 µM. As for `Fc1ccc(Cn2c(-c3cscn3)nc3ccccc32)c(Cl)c1`, the Kd is more than 4000 µM. Take `O=[N+]([O-])c1ccc(NS(=O)(=O)N2CCCCC2)cc1`: binding was put at a Kd of 167 µM. The molecule `CSc1ccccc1NC(=O)Cn1c(-c2cscn2)nc2ccccc21` registered a Kd of more than 4000 µM. `COc1ccc(OCC(=O)N2CCOCC2)cc1`: the Kd was found to be 357 µM. `Cc1nnc(SCC2=NOCC2)n1-c1ccccc1`: the Kd is 39 µM. On to `Cc1cc(S(=O)(=O)N2CCCC2)ccc1OCC(=O)N1CCOCC1`, for which the equilibrium dissociation constant (Kd) was determined as 576 µM. With `O=C(COc1ccc(F)cc1)N1CCOCC1`, the affinity, expressed as Kd, was 576 µM. Same read-out and setting: in the case of `Cc1cc(C)c(OCC(=O)N2CCOCC2)c(C)c1` it was more than 1500 µM; in that of `COc1cc2c(cc1NS(=O)(=O)N1CCCCC1)oc1ccccc12`, more than 3700 µM. Still for that read-out and setting: in the case of `Nc1cccc(OCC(=O)N2CCOCC2)c1` it was more than 5000 µM; in that of `Cc1ccc(SCC(=O)N2CC(C)OC(C)C2)cc1` (configuration not stated), more than 4000 µM; in that of `O=C(Nc1ccc(OCC(=O)N2CCOCC2)cc1)c1ccccc1F`, more than 1500 µM.

In the case of `Cc1ccc(OCC(=O)N2CC(C)OC(C)C2)cc1C` (configuration not stated), the Kd was more than 5000 µM. In turn, `O=C(O)c1ccccc1SCC(=O)N1CCOCC1` had a Kd of more than 3700 µM. On the same count and under the same terms, then `Cc1ccc(SCC(=O)N2CCOCC2)cc1`, with 15 µM; and `CC(C)c1ccc(CCC(=O)N2CCOCC2)cc1`, with 2.3 µM.

`O=C(Cn1c(-c2cscn2)nc2ccccc21)Nc1ccc(Cl)cc1`: the Kd was more than 4000 µM. `Cc1ccc(OCC(=O)N2CCOCC2)cc1C` displayed a Kd of 231 µM. The same measure, in the same setting: in the case of `O=C(COc1ccccc1)N1CCOCC1` it was more than 1030 µM.

Take `N#Cc1ccccc1Cn1c(-c2cscn2)nc2ccccc21`: the equilibrium dissociation constant (Kd) is more than 4000 µM.

In turn, `Cc1cc(OCC(=O)N2CCOCC2)cc(C(C)C)c1Cl` showed a Kd of 576 µM. Take `Cc1cc(Cl)ccc1OCC(=O)N1CCOCC1`: the Kd was more than 1000 µM. With `Cc1ccc(OCC(=O)N2CCOCC2)c(C)c1`, the dissociation constant (Kd) is more than 1000 µM. In turn, `Cc1ccc(Cl)cc1NS(=O)(=O)N1CCCCC1` yielded a dissociation constant (Kd) of more than 3700 µM. On the same count and under the same terms, then `CCc1ccc(OCC(=O)N2CCOCC2)cc1`, with 123 µM; and `COc1ccc(CCC(=O)N2CCOCC2)cc1`, with 204 µM. For the molecule `COC(=O)C1COCCN1C(=O)CS(=O)(=O)c1ccc(C(C)C)cc1` (configuration not stated), binding was put at a Kd of 505 µM. Same read-out and setting: in the case of `CCCCNS(=O)(=O)c1ccc(OCC(=O)N2CCOCC2)cc1` it was 755 µM. On the same count and under the same terms, in the case of `Cc1ccc(NS(=O)(=O)N2CCCCC2)cc1Cl` it was 135 µM. On the same count and under the same terms, then `O=C(Nc1ccc(OCC(=O)N2CCOCC2)cc1)c1cccnc1`, with more than 5000 µM; and `O=C(CSc1ccc2ccccc2c1)N1CCOCC1`, with more than 1400 µM. `Cc1ccc(S(=O)(=O)CC(=O)N2CCOCC2)cc1` had a Kd of more than 5000 µM. Still for that read-out and setting: in the case of `Cc1cc(OCC(=O)N2CCOCC2)ccc1NC(=O)OCc1ccccc1` it was more than 1500 µM; in that of `CC(C)c1ccc(OCC(=O)N2CCOCC2)cc1`, 100 µM; in that of `Cc1ccc(NS(=O)(=O)N2CCCCC2)cc1`, 289 µM. The same measure, in the same setting: then `CC(C)c1ccc(SC(F)(F)C(=O)N2CCOCC2)cc1`, with 2.8 µM; and `O=C(COc1cc(Cl)c(Cl)cc1Cl)N1CCOCC1`, with 450 µM.

As to `O=C(O)c1cc(C(F)(F)F)ccc1SCC(=O)N1CCOCC1`, the Kd was 453 µM.

Turning to `Cc1cc(OCC(=O)N2CCOCC2)ccc1C(C)C`, the dissociation constant Kd was determined as 187 µM.

For the molecule `Cc1ccc2cccc(SCC(=O)N3CCOCC3)c2n1`, the Kd is more than 1400 µM.

`COC(=O)[C@@H]1CCCCN1C(=O)C(=O)c1cc(OC)c(OC)c(OC)c1`: the Kd was found to be 3 µM. `CCOc1ccc(OCC(=O)N2CCOCC2)cc1`: the affinity, expressed as Kd, was 576 µM.

`CCOc1ccc(NS(=O)(=O)N2CCCCC2)cc1`: the Kd is more than 1230 µM. The same measure, in the same setting: then `Cc1cc(OCC(=O)N2CCOCC2)cc(C)c1Cl`, with 231 µM.
